Measured values from ChEMBL document CHEMBL3774373, “Activity and Predicted Nephrotoxicity of Synthetic Antibiotics Based on Polymyxin B” (J Med Chem, 2016).
≈ marks a conversion by molar mass, not a printed value. Bridge positions count the residues as written; N and C are the ends. Square brackets hold non-standard residues; d marks the D form. Peptide text beside a SMILES is read from it. * marks the point of attachment. ξ: configuration not given here. Phe(4-NH2) = Nc1ccc(C[C@H](N)C(=O)O)cc1; ξGly(octyl) = CCCCCCCCC(N)C(=O)O; dDab = NCC[C@@H](N)C(=O)O; hSer = N[C@@H](CCO)C(=O)O; Octanoyl = CCCCCCCC(=O)*; Dab = NCC[C@H](N)C(=O)O

Tests used:
Klebsiella pneumoniae [1] = experiment: Antibacterial activity against clinical isolate carbapenem and polymyxin resistant Klebsiella pneumoniae 138-16357-20362 after 18 hrs by 2 fold serial dilution method; type: functional; details: 138-16357-20362, 18 h
Method in brief: (§1)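 Polymyxin-resistant clinical isolates were grown overnight at 37 °C in NB or MHB with shaking, diluted 50-fold in MHB and grown 1.5–3 h to mid-log phase. The inoculum was 5×10^5 CFU/mL. Compounds were 2-fold broth serial dilutions, final 32 to 0.015 μg/mL; the polymyxin controls ran 128–0.06 μg/mL. The MIC was the lowest concentration with no visible growth after 18 h at 37 °C.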

Klebsiella pneumoniae [2] = experiment: Antibacterial activity against multidrug resistant Klebsiella pneumoniae ATCC 700603 after 18 hrs by 2 fold serial dilution method; type: functional; details: Klebsiella pneumoniae, 700603, 18 h
Method in brief: (§2)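 Overnight cultures at 37 °C in nutrient or Mueller Hinton broth with shaking were diluted 50-fold in MHB and grown 1.5–3 h to mid-log phase. The inoculum was 5×10^5 CFU/mL in MHB. Compounds were 2-fold serially diluted, final 32 to 0.015 μg/mL. After 18 h at 37 °C, the MIC was read visually as the lowest concentration with no visible growth.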

Escherichia coli = experiment: Antibacterial activity against Escherichia coli ATCC 25922 after 18 hrs by 2 fold serial dilution method; type: functional; details: ATCC 25922, 18 h
Method in brief: (§3)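 Overnight cultures in nutrient or Mueller Hinton broth at 37 °C with shaking, diluted 50-fold into fresh MHB and grown 1.5–3 h to mid-log. Inoculum 5×10^5 CFU/mL in 2-fold serial dilutions, final range 32 to 0.015 μg/mL. MIC read visually after 18 h at 37 °C as the lowest concentration with no visible growth.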

Klebsiella pneumoniae [3] = experiment: Antibacterial activity against Klebsiella pneumoniae ATCC 13883 after 18 hrs by 2 fold serial dilution method; type: functional; details: ATCC 13883, 18 h; method in brief: as §3
Pseudomonas aeruginosa [4] = experiment: Antibacterial activity against clinical isolate polymyxin resistant Pseudomonas aeruginosa PA9704 after 18 hrs by 2 fold serial dilution method; type: functional; details: PA9704, 18 h; method in brief: as §1
Acinetobacter baumannii [5] = experiment: Antibacterial activity against Acinetobacter baumannii ATCC 19606 after 18 hrs by 2 fold serial dilution method; type: functional; details: ATCC 19606, 18 h; method in brief: as §3
Pseudomonas aeruginosa [6] = experiment: Antibacterial activity against clinical isolate polymyxin resistant Pseudomonas aeruginosa FADDI-PA070 after 18 hrs by 2 fold serial dilution method; type: functional; details: FADDI-PA070, 18 h; method in brief: as §1
Klebsiella pneumoniae [7] = experiment: Antibacterial activity against clinical isolate carbapenem and polymyxin resistant Klebsiella pneumoniae Koprana 100650661:1 after 18 hrs by 2 fold serial dilution method; type: functional; details: Koprana 100650661:1, 18 h; method in brief: as §1
[8] = Cytotoxicity against human HepG2 cells after 24 hrs by resazurin assay; type: cell-based; details: HepG2 cells
Klebsiella pneumoniae [9] = experiment: Antibacterial activity against Klebsiella pneumoniae ATCC BAA-2146 expressing NDM-1 after 18 hrs by 2 fold serial dilution method; type: functional; details: ATCC BAA-2146, 18 h; method in brief: as §2
Staphylococcus aureus = experiment: microbe, parasite or virus in culture; details: ATCC 25923, 18 h
Acinetobacter baumannii [10] = experiment: Antibacterial activity against clinical isolate carbapenem and polymyxin resistant Acinetobacter baumannii Ptyela 100734512:2 after 18 hrs by 2 fold serial dilution method; type: functional; details: Ptyela 100734512:2, 18 h; method in brief: as §1
Pseudomonas aeruginosa [11] = experiment: Antibacterial activity against Pseudomonas aeruginosa ATCC 27853 after 18 hrs by 2 fold serial dilution method; type: functional; details: ATCC 27853, 18 h; method in brief: as §3

Row | SMILES | MIC (Klebsiella pneumoniae [1]) [µg/mL] | MIC (Klebsiella pneumoniae [2]) [µg/mL] | MIC (Escherichia coli) [µg/mL] | MIC (Klebsiella pneumoniae [3]) [µg/mL] | MIC (Pseudomonas aeruginosa [4]) [µg/mL] | MIC (Acinetobacter baumannii [5]) [µg/mL] | MIC (Pseudomonas aeruginosa [6]) [µg/mL] | MIC (Klebsiella pneumoniae [7]) [µg/mL] | CC50 at 24 h [8] [µM] | MIC (Klebsiella pneumoniae [9]) [µg/mL] | MIC (Staphylococcus aureus) [µg/mL] | MIC (Acinetobacter baumannii [10]) [µg/mL] | MIC (Pseudomonas aeruginosa [11]) [µg/mL]
1 | CCCCCCCC(=O)N[C@@H](CCN)C(=O)N[C@H](C(=O)N[C@@H](CCN)C(=O)N[C@H]1CCNC(=O)[C@H]([C@@H](C)O)NC(=O)[C@H](CCN)NC(=O)[C@H](CCN)NC(=O)[C@H](CC(C)C)NC(=O)[C@@H](Cc2ccccc2)NC(=O)[C@H](CCNC(=O)[C@@H](N)CCC(=O)O)NC1=O)[C@@H](C)O (Octanoyl-[Dab]T[Dab][Dab][Dab](Glu)[dF]L[Dab][Dab]T; lactam 4-C) | > 32 | > 32 | > 32 | > 32 | > 32 | > 32 | > 32 | > 32 | > 300 | 32 (≈ 24.3 µM) | > 32 | > 32 | > 32
2 | CCCCCCCC(=O)N[C@@H](CCN)C(=O)N[C@H](C(=O)N[C@H](CO)C(=O)N[C@H]1CCNC(=O)[C@H]([C@@H](C)O)NC(=O)[C@H](CCN)NC(=O)[C@H](CCN)NC(=O)[C@H](CC(C)C)NC(=O)[C@@H](Cc2ccccc2)NC(=O)[C@H](CCN)NC1=O)[C@@H](C)O (Octanoyl-[Dab]T[dS][Dab][Dab][dF]L[Dab][Dab]T; lactam 4-C) | > 32 | 2 (≈ 1.7 µM) | 4 (≈ 3.4 µM) | 0.5 (≈ 0.425 µM) | > 32 | 1 (≈ 0.85 µM) | > 32 | > 32 | > 300 | 16 (≈ 13.6 µM) | > 32 | > 32 | 2 (≈ 1.7 µM)
3 | CCCCCCCC(=O)N[C@@H](CCN)C(=O)N[C@H](C(=O)N[C@@H](CCN)C(=O)N[C@H]1CCNC(=O)[C@H]([C@@H](C)O)NC(=O)[C@H](CCN)NC(=O)[C@H](CCO)NC(=O)[C@H](CC(C)C)NC(=O)[C@@H](Cc2ccccc2)NC(=O)[C@H](CCN)NC1=O)[C@@H](C)O (Octanoyl-[Dab]T[Dab][Dab][Dab][dF]L[hSer][Dab]T; lactam 4-C) | > 32 | 2 (≈ 1.68 µM) | 1 (≈ 0.84 µM) | > 32 | > 32 | 8 (≈ 6.72 µM) | > 32 | > 32 | > 300 | 2 (≈ 1.68 µM) | > 32 | > 32 | 4 (≈ 3.36 µM)
4 | CCCCCCCC(=O)N[C@@H](CCN)C(=O)N[C@H](C(=O)N[C@@H](CCN)C(=O)N[C@H]1CCNC(=O)[C@H]([C@@H](C)O)NC(=O)[C@H](CCN)NC(=O)[C@H](CCNC(=O)[C@@H](N)CCC(=O)O)NC(=O)[C@H](CC(C)C)NC(=O)[C@@H](Cc2ccccc2)NC(=O)[C@H](CCN)NC1=O)[C@@H](C)O (Octanoyl-[Dab]T[Dab][Dab][Dab][dF]L[Dab](Glu)[Dab]T; lactam 4-C) | > 32 | 4 (≈ 3.03 µM) | 1 (≈ 0.758 µM) | 8 (≈ 6.07 µM) | > 32 | 4 (≈ 3.03 µM) | > 32 | > 32 | > 300 | 4 (≈ 3.03 µM) | > 32 | > 32 | 8 (≈ 6.07 µM)
5 | CCCCCCCC(=O)N[C@@H](CCN)C(=O)N[C@H](C(=O)N[C@@H](CCN)C(=O)N[C@H]1CCNC(=O)[C@H]([C@@H](C)O)NC(=O)[C@H](CCN)NC(=O)[C@H](CCN)NC(=O)[C@H](CC(C)C)NC(=O)[C@@H](Cc2ccccc2)NC(=O)[C@H](CCO)NC1=O)[C@@H](C)O (Octanoyl-[Dab]T[Dab][Dab][hSer][dF]L[Dab][Dab]T; lactam 4-C) | > 32 | > 32 | 16 (≈ 13.4 µM) | > 32 | > 32 | > 32 | > 32 | > 32 | > 300 | 32 (≈ 26.9 µM) | > 32 | > 32 | > 32
6 | CCCCCCCC(=O)N[C@H](CCN)C(=O)N[C@H](C(=O)NCC(=O)N[C@H]1CCNC(=O)[C@H]([C@@H](C)O)NC(=O)[C@H](CCN)NC(=O)[C@H](CCN)NC(=O)[C@H](CC(C)C)NC(=O)[C@@H](Cc2ccccc2)NC(=O)[C@H](CCN)NC1=O)[C@@H](C)O (Octanoyl-[dDab]TG[Dab][Dab][dF]L[Dab][Dab]T; lactam 4-C) | > 32 | 8 (≈ 6.98 µM) | > 32 | > 32 | > 32 | > 64 | > 32 | > 32 | > 300 | 32 (≈ 27.9 µM) | > 64 | > 32 | 16 (≈ 14 µM)
7 | CCCCCCCC(=O)N[C@@H](CCN)C(=O)N[C@H](C(=O)N[C@@H](CCN)C(=O)N[C@H]1CCNC(=O)[C@H]([C@@H](C)O)NC(=O)[C@H](CCCNC(=N)N)NC(=O)[C@H](CCN)NC(=O)[C@H](CC(C)C)NC(=O)[C@@H](Cc2ccccc2)NC(=O)[C@H](CCN)NC1=O)[C@@H](C)O (Octanoyl-[Dab]T[Dab][Dab][Dab][dF]L[Dab]RT; lactam 4-C) | > 32 | 8 (≈ 6.42 µM) | 16 (≈ 12.8 µM) | > 32 | > 32 | 32 (≈ 25.7 µM) | > 32 | > 32 | > 300 | 4 (≈ 3.21 µM) | > 32 | > 32 | 1 (≈ 0.803 µM)
8 | CCCCCCCCC1NC(=O)[C@@H](Cc2ccccc2)NC(=O)[C@H](CCN)NC(=O)[C@@H](NC(=O)[C@H](CCN)NC(=O)[C@@H](NC(=O)[C@H](CCN)NC(=O)CCCCCCC)[C@@H](C)O)CCNC(=O)[C@H]([C@@H](C)O)NC(=O)[C@H](CCN)NC(=O)[C@H](CCN)NC1=O (some centres not stated) (Octanoyl-[Dab]T[Dab][Dab][Dab][dF][ξGly(octyl)][Dab][Dab]T; lactam 4-C) | 32 (≈ 25.7 µM) | 2 (≈ 1.61 µM) | 1 (≈ 0.803 µM) | 2 (≈ 1.61 µM) | 8 (≈ 6.42 µM) | 1 (≈ 0.803 µM) | 16 (≈ 12.8 µM) | 32 (≈ 25.7 µM) | 116 | 1 (≈ 0.803 µM) | 8 (≈ 6.42 µM) | 8 (≈ 6.42 µM) | 2 (≈ 1.61 µM)
9 | CCCCCCCC(=O)N[C@@H](CCN)C(=O)N[C@H](C(=O)N[C@@H](CCN)C(=O)N[C@H]1CCNC(=O)[C@H]([C@@H](C)O)NC(=O)[C@H](Cc2ccc(N)cc2)NC(=O)[C@H](CCN)NC(=O)[C@H](CC(C)C)NC(=O)[C@@H](Cc2ccccc2)NC(=O)[C@H](CCN)NC1=O)[C@@H](C)O (Octanoyl-[Dab]T[Dab][Dab][Dab][dF]L[Dab][Phe(4-NH2)]T; lactam 4-C) | > 32 | 16 (≈ 12.8 µM) | 16 (≈ 12.8 µM) | > 32 | > 32 | > 32 | > 32 | > 32 | > 300 | 16 (≈ 12.8 µM) | > 32 | > 32 | 32 (≈ 25.6 µM)
